# Source: PubChem (several laboratories)
# The full list was thinned out, with hits kept by preference.
# ABCB1 inh: blocks JC-1 efflux by human ABCB1 transporter; P08183; CCRF-Adr cells, flow cytometry; inhibition, % at 6.6 µM; 190,000 compounds, 0.067% hits; in the data active = inhibition above about 40%;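 note: 0% = vehicle and 100% = reference inhibitor; higher value means more JC-1 retained so stronger ABCB1 efflux block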
# Lmaj promast: reduces viability of Leishmania major promastigotes; resazurin fluorescence viability; inhibition, % at 10 µM; 200,000 compounds, 9% hits; AID 1063;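 note: promastigotes grown with compound for 44 hours at 28 °C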
# GSH bead fluor: GSH bead compound fluorescence profile; GSH beads flow cytometry, compound fluorescence 488/530 nm; active compounds read high; fluorescence (KMESF) at 10 µM; 190,000 compounds, 0.25% hits; in the data active = fluorescence above about 89;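 note: glutathione beads carrying GST-tagged Bcl family fusion proteins plus one bare bead set; values are compound well signal with DMSO vehicle wells as background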
# ABCG2 inh: blocks JC-1 efflux by human ABCG2 transporter; AID 1325; Q9UNQ0; IgMXP3 cells, flow cytometry; inhibition, % at 6.6 µM; 190,000 compounds, 0.1% hits;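 active = inhibition above 80%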;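 note: 0% = DMSO and 100% = nicardipine control wells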
#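 Incubation: cells with compound and JC-1, 10 min at 25 °C, rotating, no wash / Test system: IgMXP3 (ABCG2) plus far-red-tagged CCRF-Adr (ABCB1) cells / Compound dosing: one concentration, 6.6 µM final / Also added: JC-1 fluorescent substrate / Evaluation: efflux inhibition in percent versus controls / Detection: flow cytometry, 530 nm JC-1 signal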
# Avidin bead fluor: compound fluoresces at 488/530 nm on avidin beads | compound fluorescence 488/530 nm, flow cytometry; active compounds read high | 220,000 compounds, 0.38% hits | fluorescence (KMESF) at 10 µM | AID 1775; in the data active = fluorescence above about 47
# PKD1 kinase inh: PKD1 (human) kinase inhibition; PKD1 kinase fluorescence polarization assay; inhibition, % (concentration not given with the values); 200,000 compounds, 0.056% hits; AID 797
# Target sequence (Q15139 whole entry, looked up): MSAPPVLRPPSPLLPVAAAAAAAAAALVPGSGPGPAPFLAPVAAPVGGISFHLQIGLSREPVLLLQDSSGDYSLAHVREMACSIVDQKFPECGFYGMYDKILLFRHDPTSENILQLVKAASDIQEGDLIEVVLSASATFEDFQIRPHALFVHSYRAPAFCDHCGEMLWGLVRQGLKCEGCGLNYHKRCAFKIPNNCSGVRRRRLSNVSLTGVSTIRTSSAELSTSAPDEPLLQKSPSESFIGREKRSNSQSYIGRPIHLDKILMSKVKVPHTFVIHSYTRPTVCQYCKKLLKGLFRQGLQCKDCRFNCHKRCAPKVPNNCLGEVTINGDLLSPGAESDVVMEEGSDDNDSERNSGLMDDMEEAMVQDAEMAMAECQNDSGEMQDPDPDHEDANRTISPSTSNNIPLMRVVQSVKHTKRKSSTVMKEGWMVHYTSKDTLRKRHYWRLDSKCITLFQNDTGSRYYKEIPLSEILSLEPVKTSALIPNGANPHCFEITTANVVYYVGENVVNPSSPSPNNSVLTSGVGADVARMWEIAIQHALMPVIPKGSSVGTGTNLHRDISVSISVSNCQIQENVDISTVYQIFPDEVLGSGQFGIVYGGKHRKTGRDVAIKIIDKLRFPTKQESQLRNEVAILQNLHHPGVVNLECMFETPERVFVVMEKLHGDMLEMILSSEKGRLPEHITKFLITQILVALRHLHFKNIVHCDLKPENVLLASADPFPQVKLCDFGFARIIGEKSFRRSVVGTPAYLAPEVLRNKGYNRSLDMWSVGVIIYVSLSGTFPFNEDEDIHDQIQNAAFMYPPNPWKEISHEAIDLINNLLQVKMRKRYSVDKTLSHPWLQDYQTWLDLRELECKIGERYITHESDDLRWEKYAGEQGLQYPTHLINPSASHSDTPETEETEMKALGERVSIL
# Lmaj promast 1uM: L. major promastigote growth inhibition, 1 uM repeat | shares compounds with Lmaj promast | resazurin fluorescence, 48 h | inhibition, % at 1 µM | 1,100 compounds, 13% hits;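 active = inhibition above about 50% in both repeat tests, limit read from the data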
# * marks the source's active call; other numbers are inactive results; . = not tested or not shown. Cut-off read from the data, not from the text of the source, unless noted: active = inhibition above about 50%; inactive = the rest.
SMILES,ABCB1 inh,Lmaj promast,GSH bead fluor,ABCG2 inh,Avidin bead fluor,PKD1 kinase inh,Lmaj promast 1uM
COc1ccc(C2C3=C(CCCC3=O)Nc3nc(SCc4ccccc4)nn32)cc1OC (stereo not given),0.8,8.8,24,4.3,11,-4.3,.
C=CCN(CC=C)C(=O)C(=O)c1cc(C)n(-c2ccc([N+](=O)[O-])cc2)c1C,1.1,97.5*,33,9.0,11,-5.6,-6.8
Cc1ccc(C(=O)C(C(=O)/C=C/c2ccccc2)=C2SCCCS2)cc1,0.3,100.1*,18,1.3,22,-13.3,19.7
COc1ccccc1C1CC(c2ccco2)=NN1S(C)(=O)=O (stereo not given),0.0,-3.4,54,-0.2,10,-5.2,.
CCN(CC(O)Cn1c2ccccc2c2ccccc21)S(=O)(=O)c1ccc(C)cc1 (stereo not given),0.3,100.3*,9,0.8,11,-4.6,-10.2
CCc1ccc(/C=C2/Sc3ccccc3N(CC(=O)NCCCOC)C2=O)cc1,-0.1,-2.7,56,0.6,22,4.8,.
CCOC(=O)c1ccc(NC(=S)N2CCSC2c2ccc(Cl)cc2)cc1 (stereo not given),-1.0,60.4*,10,33.8,16,4.2,-10.6
O=C(CSc1nnc(COc2cccc3ccccc23)o1)N1CCN(C(=O)c2ccco2)CC1,1.2,-4.9,25,40.4,29,-7.3,.
COc1ccc(CN2CCC(CNC(=O)NC3CCCCC3)CC2)cc1,0.1,90.0*,37,0.4,6,2.3,7.5
O=C(NCCO)c1cc2ccccc2cc1O,0.1,-5.7,13,36.5,4,1.5,.
CC(C)(C)NC(=O)C1CCN(C(=O)c2ccc(Br)cc2)CC1,0.7,1.6,15,0.7,11,0.3,.
CCOC(=O)c1ccc2ncc(C(=O)OCC)c(NCc3ccco3)c2c1,0.9,56.9*,15,1.4,10,16.4,2.4
CCN1C(=O)NC2=C(C(=O)c3ccccc32)C1c1ccccc1F (stereo not given),1.3,99.8*,40,6.7,8,2.5,28.7
COc1ccc(OC)c(C(=O)CSc2nnc(-c3cccs3)n2C)c1,0.2,-0.6,13,34.9,13,3.9,.
CCC(C)(C)n1nnnc1C(c1cc2ccc(OC)cc2[nH]c1=O)N1CCc2ccccc21 (stereo not given),0.2,10.1,66,0.1,8,-3.5,.
CCN(CC)c1ccc(-c2nn3c(-c4n[nH]c5c4CCC5)nnc3s2)cc1,1.5,62.0*,7,5.6,18,9.9,-7.7
Nc1ccccc1Nc1ccccc1,0.1,99.3*,21,0.6,26,-2.6,-16.2
O=C(CCC(=O)Nc1ccccc1)NNS(=O)(=O)c1ccccc1[N+](=O)[O-],-0.4,-4.0,25,-0.9,7,-0.1,.
CCc1c(C)nc(SCC(=O)N2CCCCC2C)[nH]c1=O (stereo not given),1.9,-7.7,12,1.5,2,2.0,.
CCOc1ccccc1N(C(=O)Nc1cccc(Cl)c1)C1=NC(C)CS1 (stereo not given),0.3,81.2*,5,6.9,15,-3.1,7.2
NCCNc1cc(N2CCCC2)ccc1[N+](=O)[O-],0.1,4.9,22,0.4,23,-11.3,.
O=C(Nc1nc(-c2cccc([N+](=O)[O-])c2)cs1)C(c1ccccc1)c1ccccc1,-0.3,58.6*,43,0.2,7,-9.2,-2.3
COc1ccc(Br)cc1CN(C)CC(=O)Nc1ccccc1Cl,1.0,-1.3,12,11.6,13,-5.0,.
O=[N+]([O-])c1cc([N+](=O)[O-])c2n[nH]c(-c3ccccc3)c2c1,0.4,98.2*,10,7.1,12,-4.3,53.5*
CN(C)CCCN=c1cc(-c2ccccc2)oc2ccc(Cl)cc12,-1.5,100.5*,12,4.7,6,-6.0,88.8*
CCCCNc1cc(F)nc(N)n1,0.6,-6.2,24,5.0,9,-0.8,.
CC(=O)N/C(=C\c1ccccc1)C(=O)Nc1ccccc1C,0.7,-0.6,19,1.4,15,-5.7,.
COC(=O)c1cc(C)sc1NC(=O)C1CC(=O)NN1Cc1ccccc1 (stereo not given),1.4,95.4*,15,8.2,17,1.5,1.6
CCOC(=O)N1CCC(NS(=O)(=O)c2ccc(NC(C)=O)c(Cl)c2)CC1,.,.,.,.,4,.,.
